Here are results for five compounds from PMC2933822 (Chemical research in toxicology, 2010).

In series [1] the test system is A2780 human ovarian carcinoma cells. As to the kind of experiment: Phototoxicity / dark cytotoxicity, neutral red uptake assay, UVA. The series is classed as cell-based. The settings on record: for IC50: neutral red dye uptake; for IC50 (cisplatin)/IC50(photoPt): A2780, fold difference vs cisplatin under identical conditions. Summed up:
(§1)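 Cells were kept antibiotic-free in RPMI with 10% FBS at 37 °C in 5% CO2. They were washed in PBS, then given the test compound in EBSS for 1 h at 37 °C. Light plates received 5 J cm−2 UVA (1.77 mW cm−2, λmax 365 nm, below 320 nm filtered); dark plates were sham irradiated in parallel. Read-out was neutral red uptake. IC50 came from non-linear regression, 2-4 experiments in triplicate. The ratio is cisplatin IC50 (same conditions) over complex IC50.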

Series [2] concerns cisplatin-resistant derivative cell line A2780CIS. The description is as above. The settings on record: for IC50: neutral red dye uptake. It is filed as cell-based, human. Summed up: as §1
The subject of series [3] is Human HaCaT keratinocytes. Nature of the series: Phototoxicity / dark cytotoxicity, neutral red uptake assay, UVA. It is filed as cell-based. As to conditions: for IC50: HaCaT.
Series [4] concerns A2780 human ovarian carcinoma cells. As to conditions: cited from earlier work.
The test system of the next series is a number of cell lines. The settings on record: photoactivated; cited from earlier work.
A further series concerns HaCaT, A2780, A2780CIS. Nature of the series: Photo- and dark cytotoxicity stated in words across the cell lines. The series is classed as cell-based, human. As to conditions: UVA 365 nm irradiation. The procedure, abridged: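 HaCaT keratinocytes (DMEM, 5% FBS, 1% non-essential amino acids) and A2780 or A2780CIS cells (RPMI, 10% FBS) were grown at 37 °C without antibiotics. Cells were PBS-washed, then exposed 1 h at 37 °C to test compound in EBSS. They received 5 J cm−2 UVA (1.77 mW cm−2, λmax 365 nm, <320 nm filtered), with sham-irradiated parallel dark plates. Read-out was neutral red uptake. IC50s came from non-linear regression, 2-4 experiments in triplicate.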

In series [5] the test system is cisplatin-resistant derivative cell line A2780CIS. The settings on record: cited from earlier work.
The test system of series [6] is Human HaCaT keratinocytes. As to conditions: cited from earlier work.
For another series, the system named is DNA. As to the kind of experiment: Comet assay. It is filed as cell-based, human. The settings on record: +UVA 5 J cm^−2, then H2O2.
[7] abbreviates: +365 nm (5 J cm^−2 UVA), 1 h treatment, neutral red dye uptake.
Where [8] appears, read: Dark (sham irradiated), neutral red dye uptake.

“Also recorded” adds a separate entry of the source. Like-named read-outs stand apart in the source and are kept apart here. A value given as a limit tells only on which side of the number the result lay.

As a reminder, the IC50 is the concentration needed to halve the response being measured.

On to “cis,trans,cis-[Pt(N3)2(OH)2(NH3)(pentylamine)] [Complex 6c]”, for which the IC50 in series [1] (A2780, +365 nm (5 J cm^−2 UVA)) was over 240 µM; in series [1] (A2780, Dark (sham irradiated)), over 240 µM; in [2] (+365 nm (5 J cm^−2 UVA)), over 240 µM; in [2] (Dark (sham irradiated)), over 240 µM; in [3] (setting [7]), 224 µM; in [3] (setting [8]) it was over 240 µM. For the same compound, in series [1], the “IC50 (cisplatin)/IC50(photoPt)” value is recorded as 0.6.
For “cis,trans,cis-[Pt(N3)2(OH)2(NH3)(propylamine)] [Complex 4c]”, the IC50 is 93.4 µM in series [1] (A2780, +365 nm (5 J cm^−2 UVA)); over 257 µM in series [1] (A2780, Dark (sham irradiated)); 204 µM in series [3] (setting [7]); over 257 µM in series [3] (setting [8]). The “IC50 (cisplatin)/IC50(photoPt)” value in [1] is 1.6.
For the compound “trans,trans,trans-[Pt(N3)2(OH)2(NH3)(py)] [Complex 7t]”, the “IC50 (cisplatin)/IC50(photoPt)” value in series [4] is given as 80.0; in series [5] it was 15.4; in series [6] it was 21.2. Moreover, the “fold more cytotoxic following irradiation than treatment with cisplatin” value with a number of cell lines is on record as “up to 90 ×”. Besides, the “phototoxicity / photocytotoxicity” value with HaCaT, A2780, A2780CIS is “the most phototoxic molecule tested; also recorded: the most phototoxic complex which still maintains dark stability”.
On to `CN(C)CCCN1c2ccccc2Sc2ccc(Cl)cc21` [CPZ, Chlorpromazine, reference compound], for which the IC50 in [3] (Homo sapiens, light or radiation study) turned out to be 240 µM; in series [3] (Homo sapiens, light or radiation study, 1 h) it was 9 µM.
For “cis,trans,cis-[Pt(N3)2(OH)2(NH3)(pyridine)] [Complex 7c]”, the 50% inhibitory concentration (IC50) in series [1] (A2780, +365 nm (5 J cm^−2 UVA)) was 79.6 µM; in series [1] (A2780, Dark (sham irradiated)), over 244 µM; in [2] (+365 nm (5 J cm^−2 UVA)), 109 µM; in series [2] (Dark (sham irradiated)), over 244 µM; in [3] (setting [7]), 101 µM; in [3] (setting [8]), over 244 µM. The “IC50 (cisplatin)/IC50(photoPt)” value worked out at 1.9 in series [1] and 2.4 in series [2] (fold difference vs cisplatin under identical conditions). Further, the “inhibition of DNA migration (DNA crosslinking), irradiated samples” value with DNA is given as “more effective at inhibiting DNA migration (at low doses)”. Moreover, the “phototoxicity / photocytotoxicity” value in the series on HaCaT, A2780, A2780CIS is on record as “the most phototoxic cis compounds investigated”. The “fold less phototoxic than 7t” value in series [3] (HaCaT cells, UVA) was “approximately 10 fold”.
